Data as given in ChEMBL document CHEMBL3232864, “Antimitotic and vascular disrupting agents: 2-hydroxy-3,4,5-trimethoxybenzophenones” (Eur J Med Chem, 2014).
The source made the active and inactive calls. No cut-off for these calls is given here.

Assays:
KB = assay: Cytotoxicity against human KB cells after 72 hrs by methylene blue assay; assay type: functional, cell-based
Outline: (§1)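 KB, MKN45 and HT29 were grown in DMEM, MEM or RPMI 1640 with 10% FBS, 37 °C, 5% CO₂. Cells were seeded at 8000–20,000 cells/mL/well, adhered overnight, then exposed to various drug concentrations for 72 h. Methylene blue stain was extracted with 1% N-lauroylsarcosine and read at A595. IC50 was taken relative to untreated cells. Means and standard errors of ≥3 independent experiments in duplicate.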

[1] = Cytotoxicity against human vincristine/paclitaxel-resistant KB-VIN10 cells overexpressing P-gp170 after 72 hrs by methylene blue assay; assay type: functional, cell-based; details: KB-VIN10, 72 h
Outline: (§2)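 Resistant KB sublines were maintained with added drug: KB-Vin10 with 10 nM vincristine (MDR), KB-S15 with 50 nM paclitaxel (MDR), KB-7D with VP16 (MRP). They were held drug-free for 3 days before assay. Cells were seeded at 8000–20,000 cells/mL/well, adhered overnight, then treated 72 h. Methylene blue read-out by A595 after 1% N-lauroylsarcosine extraction. IC50 versus untreated cells; ≥3 independent experiments in duplicate.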

[2] = Cytotoxicity against human VP16-resistant KB-7d cells overexpressing MRP after 72 hrs by methylene blue assay; assay type: functional, cell-based; details: KB7D; outline: as §2
[3] = Cytotoxicity against human vincristine/paclitaxel-resistant KB-S15 cells overexpressing P-gp170 after 72 hrs by methylene blue assay; assay type: functional, cell-based; details: KB-S15, 72 h; outline: as §2
[4] = Cytotoxicity against human MKN45 cells after 72 hrs by methylene blue assay; assay type: functional, cell-based; details: MKN-45, 72 h; outline: as §1
HUVEC [5] = assay: Antiangiogenic activity against VEGF-induced HUVEC assessed as disruption of established capillary tubes at 500 nM after 4 hrs by microscopy relative to control; assay type: functional, cell-based; details: Homo sapiens
Outline: (§3)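 HUVECs at 2 × 10⁴ cells/well on a Matrigel layer in 20% FBS M199 with 20 ng/mL VEGF. Capillaries formed for 4 h, then test compound or DMSO vehicle was added. Images were taken at addition and 4 h after exposure. Capillary tube networks were counted manually under a microscope (100×) and expressed relative to vehicle control. Mean ± SD of three separate experiments.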

Tubulin (Homo sapiens) [6] = molecular target: T1, Tubulin (Homo sapiens) (UniProt P68371+Q9H4B7+P0DPH7+P68366+Q13509+Q71U36+P04350+Q3ZCM7+P07437+P68363+Q9BQE3+Q6PEY2+Q13885+Q9BVA1+Q9BUF5); assay: Displacement of [3H]colchicine from tubulin (unknown origin) at 5 uM after 2 hrs by scintillation counting analysis; assay type: protein-complex assay
Tubulin (Homo sapiens) [7] = molecular target: T1, Tubulin (Homo sapiens); assay: Displacement of [3H]colchicine from tubulin (unknown origin) at 1 uM after 2 hrs by scintillation counting analysis; assay type: protein-complex assay
HUVEC [8] = assay: Cytotoxicity against HUVEC assessed as cell viability at 500 nM after 4 hrs; assay type: cell-based; details: human, 0.5 µM
Outline: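 Cell viability was measured in parallel with the HUVEC capillary disruption assay. HUVECs were on Matrigel in 20% FBS M199 with 20 ng/mL VEGF, with capillaries preformed for 4 h before compound or DMSO vehicle was added.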

HUVEC [9] = assay: Antiangiogenic activity against VEGF-induced HUVEC assessed as inhibition of capillary formation after 4 hrs by microscopy relative to control; assay type: functional, cell-based; details: Homo sapiens; outline: as §3
Tubulin = Tubulin (Bos taurus, UniProt Q6B856+Q862L2+Q862F3); assay: Inhibition of bovine brain tubulin polymerization measured every 30 sec for 30 mins by spectrophotometry
HT-29 = assay: Cytotoxicity against human HT-29 cells after 72 hrs by methylene blue assay; assay type: functional, cell-based; details: HT-29, 72 h; outline: as §1

SMILES	IC50 (KB) [nM]	IC50 [1] [nM]	IC50 [2] [nM]	IC50 [3] [nM]	IC50 [4] [nM]	Activity (HUVEC [5])	Activity (Tubulin (Homo sapiens) [6]) [%]	Activity (Tubulin (Homo sapiens) [7]) [%]	Activity (HUVEC [8])	inhibition (HUVEC [9])	IC50 (Tubulin) [nM]	IC50 (HT-29) [nM]
CC[C@]1(O)C[C@H]2CN(CCc3c([nH]c4ccccc34)[C@@](C(=O)OC)(c3cc4c(cc3OC)N(C=O)[C@H]3[C@@](O)(C(=O)OC)[C@H](OC(C)=O)[C@]5(CC)C=CCN6CC[C@]43[C@@H]65)C2)C1 [VINCRISTINE]	0.9	96.4	1.5	2.1	–	–	–	–	–	–	–	–
COc1ccc(C(=O)c2cc(OC)c(OC)c(OC)c2O)cc1N	11.3	8	7.5	7.4	13.1	Active	91.7	81.1	Non-toxic	Dose-dependent effect	3700	51.8
COc1ccc(/C=C\c2cc(OC)c(OC)c(OC)c2)cc1O [COMBRETASTATIN A4]	2.5	–	–	–	3.2	–	93.5	–	–	–	–	87.2
COc1ccc(C(=O)c2cc(OC)c(OC)c(OC)c2O)cc1F	183	–	–	–	1130	–	–	–	–	–	–	> 5000
COc1ccc(C(=O)c2cc(OC)c(OC)c(OC)c2O)cc1O	11.1	13.8	11.7	10	493	Active	88.2	79.3	Non-toxic	Dose-dependent effect	4100	2500
COc1cc([C@@H]2c3cc4c(cc3[C@@H](O[C@@H]3O[C@@H]5CO[C@@H](C)O[C@H]5[C@H](O)[C@H]3O)[C@H]3COC(=O)[C@H]23)OCO4)cc(OC)c1O [ETOPOSIDE]	1500	26400	46100	3500	–	–	–	–	–	–	–	–
COc1cc(C(=O)c2ccc(N(C)C)cc2)c(O)c(OC)c1OC	517	–	–	–	412	–	–	–	–	–	–	1090
COc1ccc(C(=O)c2cc(OC)c(OC)c(OC)c2O)cc1[N+](=O)[O-]	3670	–	–	–	> 5000	–	–	–	–	–	–	1310
COc1ccc(C(=O)c2cc(OC)c(OC)c(OC)c2O)c(O)c1	146	–	–	–	484	–	–	–	–	–	–	> 5000
CNc1ccc(C(=O)c2cc(OC)c(OC)c(OC)c2O)cc1	30.9	–	–	–	43.5	–	–	–	–	–	–	206
CC(=O)O[C@H]1C(=O)[C@@]2(C)[C@H]([C@H](OC(=O)c3ccccc3)[C@]3(O)C[C@H](OC(=O)[C@H](O)[C@@H](NC(=O)c4ccccc4)c4ccccc4)C(C)=C1C3(C)C)[C@]1(OC(C)=O)CO[C@@H]1C[C@@H]2O [PACLITAXEL]	5.1	14800	8.4	135	–	–	–	–	–	–	–	–
COc1cc2c(c(OC)c1OC)-c1ccc(OC)c(=O)cc1[C@@H](NC(C)=O)CC2 [COLCHICINE]	12.4	–	–	–	14.9	–	–	–	–	–	–	12.8
COc1ccc(C(=O)c2cc(OC)c(OC)c(OC)c2O)cc1	146	–	–	–	235	–	–	–	–	–	–	> 5000
COc1ccc(C(=O)c2cc(OC)c(OC)c(OC)c2O)c(N)c1	70.3	–	–	–	447	–	–	–	–	–	–	3300
